For experiment [1], the target named is T1, Neutrophil elastase (Homo sapiens) (UniProt P08246).
T1 sequence (whole entry): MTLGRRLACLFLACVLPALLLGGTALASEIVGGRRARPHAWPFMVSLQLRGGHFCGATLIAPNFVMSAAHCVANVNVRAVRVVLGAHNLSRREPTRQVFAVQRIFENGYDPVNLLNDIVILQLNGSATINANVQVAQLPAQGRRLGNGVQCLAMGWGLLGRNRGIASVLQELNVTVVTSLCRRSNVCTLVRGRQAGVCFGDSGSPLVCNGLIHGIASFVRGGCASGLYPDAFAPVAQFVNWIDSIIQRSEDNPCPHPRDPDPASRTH
The experiment is described as follows: Inhibition of human neutrophil elastase at 3.5 mM after 30 mins assessed as p-nitroaniline release. The essentials: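 HNE (7.0 μM stock) preincubated 30 min at 25 °C with inhibitor in DMSO at inhibitor/enzyme ratio 500, in 0.1 M HEPES/0.5 M NaCl pH 7.25. Methoxysuccinyl-Ala-Ala-Pro-Val p-nitroanilide then added, and p-nitroaniline release followed at 410 nm for 2 min. DMSO-only control. Remaining activity = (v/v0)×100, mean of duplicate or triplicate runs.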

Experiment [2] concerns the target Myeloblastin (proteinase 3) (Homo sapiens) (UniProt P24158). The experiment is described as follows: Inhibition of human neutrophil proteinase 3 at 1.73 mM.
In experiment [3] the target is T2, Neutrophil elastase (Homo sapiens, UniProt P08246).
T2 sequence (P08246 whole entry): T1 sequence (whole entry)
The experiment is described as follows: Reversible competitive inhibition of human neutrophil elastase by Dixon plot analysis.

Activity calls are given as the source filed them. The rule behind the calls is not given here.

Chain of Myeloblastin (proteinase 3) (Homo sapiens) (P24158 whole entry, looked up): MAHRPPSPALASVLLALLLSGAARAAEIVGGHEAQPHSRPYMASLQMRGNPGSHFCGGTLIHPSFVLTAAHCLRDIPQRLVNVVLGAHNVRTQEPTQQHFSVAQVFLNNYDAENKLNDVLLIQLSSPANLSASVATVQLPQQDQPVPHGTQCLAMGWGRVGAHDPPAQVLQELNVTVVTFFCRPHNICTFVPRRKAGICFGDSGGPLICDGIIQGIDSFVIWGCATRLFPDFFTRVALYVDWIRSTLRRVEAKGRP

Take `CCOC(=O)CNC(=O)NN1CN(Cc2ccccc2)C(Cc2ccccc2)C1=O` (racemic): the inhibition in experiment [1] and in experiment [2] was 0% each time.
For `O=C(O)c1ccccc1C(=O)NN1CN(Cc2ccccc2)C(Cc2ccccc2)C1=O` (racemic), the inhibition in experiment [1] and in experiment [2] was 0% each time.
With `CC(C)CC1C(=O)N(NC(=O)CCc2ccccc2)CN1Cc1ccccc1` (racemic), the inhibition in experiment [1] and in experiment [2] was 0% in each case.
Consider `CC(C)CC1C(=O)N(NC(=O)CCC(=O)O)CN1Cc1ccccc1` (racemic), for which the inhibition in experiment [1] and in experiment [2] was 0% each time.
In the case of `O=C(O)CCC(=O)NN1CN(Cc2ccccc2)C(Cc2ccccc2)C1=O` (racemic), the inhibition in experiment [1] and in experiment [2] was 0% each time.
As for `O=C(NN1CNC(Cc2ccccc2)C1=O)C1CC(=O)N(Cc2ccc(F)cc2)C1` (racemic), the inhibition in experiment [1] and in experiment [2] was 0% in each case.
Take `O=C(NN1CN(Cc2ccccc2)C(Cc2ccccc2)C1=O)C1CC(=O)N(Cc2ccc(F)cc2)C1` (racemic): the inhibition in experiment [1] and in experiment [2] was 0% each time.
As for `O=C(NCCc1ccccc1)NN1CN(Cc2ccccc2)C(Cc2ccccc2)C1=O` (racemic), the inhibition in experiment [1] and in experiment [2] was 0% throughout.
Regarding `O=C(O)CCC(=O)NN1CNC(Cc2ccccc2)C1=O` (stereo not given), the inhibition in experiment [1] and in experiment [2] was 0% throughout.
`CCOC(=O)CNC(=O)NN1CN(Cc2ccccc2)C(CC(C)C)C1=O` (racemic): the inhibition in experiment [1] and in experiment [2] was 0% throughout.
On to `O=C(O)c1ccccc1C(=O)NN1CNC(Cc2ccccc2)C1=O` (racemic), for which the inhibition in experiment [1] and in experiment [2] was 0% throughout.
As to `CC(C)C[C@@H]1C(=O)N(NC(=O)[C@@H](Cc2ccccc2)NC(=O)OCc2ccccc2)CN1Cc1ccccc1` (racemic), in experiment [3], affinity was put at a Ki of 7.34 µM. Moreover, the inhibition entry in experiment [2] is “inactive”.
For `CC(C)CC1C(=O)N(NC(=O)NCCc2ccccc2)CN1Cc1ccccc1` (racemic), the inhibition in experiment [1] and in experiment [2] was 0% in each case.
Regarding `O=C(NN1CN(Cc2ccccc2)C(Cc2ccccc2)C1=O)C1CC(=O)N(Cc2ccccc2)C1` (racemic), the inhibition in experiment [1] and in experiment [2] was 0% throughout.
Turning to `O=C(NCCc1ccccc1)NN1CNC(Cc2ccccc2)C1=O` (racemic), the inhibition in experiment [1] and in experiment [2] was 0% in each case.
For `CC(C)CC1C(=O)N(NC(=O)c2ccccc2C(=O)O)CN1Cc1ccccc1` (racemic), the inhibition in experiment [1] and in experiment [2] was 0% in each case.
On to `O=C(NN1CNC(Cc2ccccc2)C1=O)C1CC(=O)N(Cc2ccccc2)C1` (racemic), for which the inhibition in experiment [1] and in experiment [2] was 0% in each case.
Take `O=C(NN1CN(Cc2ccccc2)C(Cc2ccccc2)C1=O)C1CC(=O)N(Cc2ccco2)C1` (racemic): the inhibition in experiment [1] and in experiment [2] was 0% each time.
On to `Cc1ccc(S(=O)(=O)N(N2CN(Cc3ccccc3)C(CC(C)C)C2=O)S(=O)(=O)c2ccc(C)cc2)cc1` (racemic), for which the inhibition in experiment [1] and in experiment [2] was 0% throughout.
Consider `CC(C)CC1C(=O)N(N(S(C)(=O)=O)S(C)(=O)=O)CN1Cc1ccccc1` (racemic), for which the inhibition in experiment [1] and in experiment [2] was 0% throughout.

One may read the inhibition as the percentage by which the read-out fell short of the control. By Ki is commonly meant the dissociation constant of the complex between target and ligand, obtained from inhibition or displacement. Read a low Ki as a stronger hold on the target.

The record behind these values is ChEMBL document CHEMBL1240478, “Inhibitors of human neutrophil elastase based on a highly functionalized N-amino-4-imidazolidinone scaffold” (Eur J Med Chem, 2010).
